Experimental data taken from ChEMBL document CHEMBL1127479, “Synthesis and structure-activity studies of N,N'-diarylguanidine derivatives. N-(1-naphthyl)-N'-(3-ethylphenyl)-N'-methylguanidine: a new, selective noncompetitive NMDA receptor antagonist” (J Med Chem, 1994).

target: not listed separately; test: Tested in vitro for the concentration required to inhibit specific [3H]DTG radioligand binding to sigma receptor on guinea pig brain membrane

IC50 [nM]	SMILES
14	CCc1ccccc1NC(=N)Nc1ccccc1CC
245	CCc1ccc(NC(=N)Nc2ccc(CC)cc2)cc1
356	CC(C)(C)c1ccccc1NC(=N)Nc1ccccc1C(C)(C)C
8110	NC(=Nc1ccccc1-c1ccccc1)Nc1ccccc1-c1ccccc1

target: Glutamate NMDA receptor; test: In vitro concentration required to inhibit specific [3H]MK-801 radioligand binding to N-methyl-D-aspartate (NMDA) receptor on rat brain membrane
Procedure, shortened: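 Rat brain crude synaptic membranes, thawed, pretreated at 1 mg protein/mL with 0.01% Triton X-100 for 15 min at 37 °C, then washed three times by centrifugation. Filtration stop. IC50 taken from displacement curves or nonlinear least-squares regression.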

IC50 [nM]	SMILES
2800	C/[N+](=C(/[NH-])Nc1cccc([N+](=O)[O-])c1)c1cccc2ccccc12
217	CC(C)c1ccccc1N=C(N)Nc1ccccc1C(C)C
335	Cc1cccc(NC(=N)Nc2cccc(C)c2)c1
820	CCc1ccccc1NC(=N)Nc1ccccc1CC
228	NC(=Nc1ccccc1I)Nc1ccccc1I
484	NC(=Nc1cccc2ccccc12)N(c1ccccc1)c1cccc2ccccc12
53	CCN(C(=N)N(C)c1cccc2ccccc12)c1cccc2ccccc12
10000	NC(=Nc1cccc2ccccc12)N1CCCCCC1
506	N=C(Nc1cccc2c1CCC2)Nc1cccc2c1CCC2
1990	Cc1cccc(N=C(N)N(C)c2cccc(C)c2)c1
87	CN(C(=N)Nc1cccc2ccccc12)c1cccc([N+](=O)[O-])c1
10000	N=C(Nc1cccc2ccccc12)N1CCC(c2ccccc2)CC1
1690	CN(C(N)=Nc1cccc(N=[N+]=[N-])c1)c1cccc2ccccc12
> 100000	N=C(N1CCc2ccccc21)N1CCc2ccccc21
10300	CCc1ccc(NC(=N)Nc2ccc(CC)cc2)cc1
38300	CC(C)(C)c1ccccc1NC(=N)Nc1ccccc1C(C)(C)C
168	CCc1cccc(NC(=N)Nc2cccc(CC)c2)c1
2000	CCCc1cccc(NC(=N)Nc2cccc(CCC)c2)c1
330	N=C(Nc1cccc2ccccc12)Nc1cccc2ccccc12
34000	NC(=Nc1ccc(Br)cc1)Nc1ccc(Br)cc1
10000	NC(=Nc1ccccc1-c1ccccc1)Nc1ccccc1-c1ccccc1
13300	Cc1ccc(N=C(N)Nc2ccc(C)cc2)cc1
23200	CC(C)c1ccc(NC(=N)Nc2ccc(C(C)C)cc2)cc1

IC50 [nM]	SMILES
407	CC(C)c1cccc(NC(=N)Nc2cccc(C(C)C)c2)c1
69	CN(C(=N)N(C)c1cccc2ccccc12)c1cccc2ccccc12
115	CN(C(N)=Nc1cccc2ccccc12)c1cccc2ccccc12
10000	CN(C(N)=Nc1cccc(N)c1)c1cccc2ccccc12
10000	CCc1cccc(N=C(N)N2CCC(c3ccccc3)CC2)c1
192	Cc1cccc(NC(=N)Nc2cccc3ccccc23)c1
102	CC(C)c1ccccc1N=C(N)Nc1cccc2ccccc12
100	CCc1cccc(N(C)C(=N)N(C)c2cccc3ccccc23)c1
470	CN(C(=N)N(c1ccccc1)c1cccc2ccccc12)c1cccc2ccccc12
65	CN(C(N)=Nc1cccc2ccccc12)c1cccc(N=[N+]=[N-])c1
209	NC(=Nc1cccc2ccccc12)Nc1ccccc1I
1030	CN(C(N)=Nc1cccc2ccccc12)c1ccccc1
117	CCN(C(N)=Nc1cccc2ccccc12)c1cccc2ccccc12
2900	NC(=Nc1cccc2ccccc12)NCc1ccccc1
10000	N=C(Nc1cccc2ccccc12)N1CCCCC1
493	COc1cccc(N=C(N)Nc2cccc(OC)c2)c1
39	CCc1cccc(NC(=N)Nc2cccc3ccccc23)c1
12700	N=C(Nc1ccc2ccccc2c1)Nc1ccc2ccccc2c1
859	CC(C)c1ccccc1N=C(N)N(C)c1cccc2ccccc12
2070	CN(C(N)=Nc1cccc2ccccc12)c1cccc(N)c1
36	CCc1cccc(N(C)C(N)=Nc2cccc3ccccc23)c1
9120	Cc1ccccc1NC(=N)Nc1ccccc1C [DITOLYLGUANIDINE]

SMILES	IC50 [nM]
CCc1cccc(N=C(N)N(C)c2cccc3ccccc23)c1	537
CCc1cccc(N(CC)C(N)=Nc2cccc3ccccc23)c1	73
N=C(Nc1ccccc1)Nc1ccccc1	3450
CCc1cccc(N(C)C(=N)N(CC)c2cccc3ccccc23)c1	97
